# Only some compounds are listed: those with a hit (about 1.8% of all), similar ones and a draw of the others.
# CCR6 antagonist – CCR6 (human) receptor antagonism. P51684. CHO-K1 CCR6 PathHunter beta-arrestin, luminescence, CCL20-stimulated. inhibition, % at 20 µM. hit rate 0.49% among 340,000. AID 493098;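 active means compounds whose inhibition of the agonist-driven luminescence signal at 20 µM reaches about 50%, limit read from the data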;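 further: cells stimulated with CCL20 at 14 nM final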
# APJ antagonist – APJ receptor antagonism; P35414; CHO-K1 APJ beta-arrestin complementation, luminescence; inhibition, % at 20 µM; hit rate 0.32% among 330,000;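 active means inhibition above about 40% at 20 µM, limit read from the data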;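 further: cells challenged with 10 nM apelin-13 agonist together with compound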
# APJ agonist – APJ receptor agonism; CHO-K1 APJ PathHunter beta-arrestin, luminescence; 0% DMSO wells, 100% apelin; activation, % at 20 µM; hit rate 0.11% among 330,000;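 active means activation more than six SD over the plate average, tested at 20 µM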
#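 Test system: CHO-K1 APJ beta-arrestin complementation cell line. Amount: cell density 1000 per well. Controls: DMSO negative, 10 nM Apelin-13 positive. Signal: luminescent beta-gal fragment complementation, chemiluminescent substrate. Read-out basis: agonist-driven arrestin binding to APJ. Timing: compound stimulation 90 min at 25 °C, detection 60 min.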
# Beta2AR agonist – agonists of human beta-2 adrenergic receptor inducing internalization | hit rate 0.43% among 340,000 | response, % (concentration not given with the values) | Am2.2-beta2AR cells, FAP receptor internalization, flow cytometry | AID 504454 | P07550;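 active means response above a set limit, near 3 SD of response in nonfluorescent compounds, cut at about 42% in these data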
# EBI2 block – EBI2 (human) antagonism | P32249 | EBI2 beta-arrestin recruitment, luminescence, 7a,25-OHC stimulated | inhibition, % at 5 µM | hit rate 0.81% among 360,000 | AID 651636; in the data active means inhibition above about 38%;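 further: enzyme fragment complementation signal reports receptor beta-arrestin coupling in cells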
# CXCR6 block – blocks human CXCR6 beta-arrestin recruitment. O00574. CHO-K1 PathHunter CXCR6 beta-arrestin, luminescence. inhibition, % at 20 µM. hit rate 0.36% among 360,000. AID 602244; in the data active means inhibition above about 34%, passing the limit was not always enough;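 further: antagonist mode with CXCL16 agonist at 10 nM final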
# Target sequence (O00574 whole entry, looked up): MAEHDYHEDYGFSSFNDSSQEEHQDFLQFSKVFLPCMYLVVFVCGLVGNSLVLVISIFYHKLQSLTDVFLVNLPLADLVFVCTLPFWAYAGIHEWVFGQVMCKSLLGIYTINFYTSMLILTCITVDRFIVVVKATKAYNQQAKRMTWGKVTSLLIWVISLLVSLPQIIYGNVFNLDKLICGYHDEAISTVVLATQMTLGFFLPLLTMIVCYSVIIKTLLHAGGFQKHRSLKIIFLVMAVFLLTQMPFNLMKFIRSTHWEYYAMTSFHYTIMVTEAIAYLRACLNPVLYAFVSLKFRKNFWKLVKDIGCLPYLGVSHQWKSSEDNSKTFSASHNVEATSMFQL
# Numbers stand for hits; – = inactive; · = not tested or not shown.
SMILES,CCR6 antagonist,APJ antagonist,APJ agonist,Beta2AR agonist,EBI2 block,CXCR6 block
Cc1cc(C(=O)c2ccccc2)c(NC(=O)CN2CCOCC2)s1,–,–,–,–,–,–
C=CC(=O)N1C/C(=C/c2ccc(F)cc2)C(=O)/C(=C\c2ccc(F)cc2)C1,84,·,·,48,53,72
CC(C)C(NC(=O)C1CCCCC1)C(=O)NCc1ccccn1 (configuration not stated),–,–,–,–,–,–
C[C@H]1COc2cc(N3CCC[C@H]3CO)ccc2S(=O)(=O)N1,·,·,·,·,–,–
O=C(COc1cc2oc(=O)c3c(c2cc1Cl)CCC3)Nc1ccc(CN2CCOCC2)cc1,–,–,–,42,–,–
Oc1ccc(N=Nc2n[nH]c(-c3ccccc3)n2)cc1,–,–,–,–,–,–
CC(C)(C)C1=CC(=O)C(=O)C(C(C)(C)C)=C1,–,–,–,110.0,–,–
Cc1ccc(S(C)(=O)=O)cc1C(=O)OCC(=O)N(Cc1ccccc1)Cc1ccccc1,–,–,–,–,–,–
CCOC(=O)c1ccc(N=Cc2nc(-c3ccccc3)oc2OC(C)=O)cc1,50.5,–,–,–,–,–
C=CCn1c(-c2ccccc2)c[nH]c1=S,–,–,–,–,–,–
CCC(CC)C(=O)N(C)c1c(C)nc2c(OCc3ccc(F)c(F)c3)cccn12,·,·,·,·,–,–
CCc1c(-c2ccc(OC)cc2)ncn1Cc1cccc(-c2ccccc2)c1,·,·,·,·,–,·
CN(CC(=O)N1CCN(c2ccccn2)CC1)S(=O)(=O)c1ccc2ccccc2c1,–,–,–,–,–,–
CS(=O)(=O)Nc1cccc(NC(=O)C2Cc3c(-c4ccccc4)ccnc3O2)c1 (configuration not stated),·,·,·,·,–,–
FC(F)(F)c1cccc(Oc2nc(-c3ccccc3)nnc2C(F)(F)F)c1,–,–,–,–,–,–
O=[N+]([O-])/C=C/c1cn(Cc2ccccc2)c2ccccc12,–,–,–,83,–,–
O=C(CS(=O)(=O)Cc1ccccc1)NCc1ccc2c(c1)OCO2,52,–,–,–,–,–
O=C1/C(=C\c2ccccc2)CCC/C1=C/c1ccccc1,–,·,·,–,–,–
COCCNC(=O)C1(C)CCCN(C(=O)c2ccc3snnc3c2)C1 (configuration not stated),·,·,·,·,–,–
COc1ccc(CN2CCC[C@]3(N[C@H](c4ccccc4)[C@@H]4C(=O)N(Cc5ccccc5)C(=O)[C@@H]43)C2=O)cc1,·,·,·,·,–,–
O=C1/C(=C\c2ccc(Cl)c(Cl)c2)CN(C(=O)CCN2CCOCC2)C/C1=C/c1ccc(Cl)c(Cl)c1,55.5,·,·,51.8,89.6,–
Cc1cc(C)c2cccc(NC(=S)NC(=O)c3ccccc3)c2n1,68.6,–,–,–,–,–
COc1cccc2sc(N(CCCN(C)C)C(=O)c3ccc(S(=O)(=O)N4CCc5ccccc5C4)cc3)nc12,–,–,–,56,–,–
O=[N+]([O-])c1cccc(/C=N\N=C2c3ccccc3-c3ccccc32)c1O,69,54,–,–,–,43
CN(C)c1ccc(N=Nc2nccs2)cc1,·,·,·,·,–,51
SMILES,CCR6 antagonist,APJ antagonist,APJ agonist,Beta2AR agonist,EBI2 block,CXCR6 block
COc1ccc([C@H]2CC(=O)C=C(c3ccnc4ccc(Cl)cc34)C2)cc1,–,–,–,–,–,–
O=[N+]([O-])c1c(NCCCO)cc(SCc2ccco2)c2nonc12,63.0,–,–,–,–,–
Cc1[nH]n(-c2nc(-c3ccc(Cl)cc3)cs2)c(=O)c1N=Nc1ccc(O)cc1,–,–,–,–,51.2,–
CCOc1cc(/C=N/NC(=O)c2ccc(NC(=O)C3CC3)cc2)ccc1O,–,–,–,–,–,–
CC(C)NC(=O)C1(C)CN(S(C)(=O)=O)CC(=O)N1CCc1ccccc1 (configuration not stated),·,·,·,·,–,·
O=[N+]([O-])c1ccc(N/N=C\c2ccccc2OCc2ccccc2)cc1,–,–,–,–,–,–
O=C1C(=O)c2ccc(-c3ccccc3)cc2-c2ccccc21,–,–,–,61.2,–,–
O=C(NCc1cc(Cl)cc(Cl)c1)c1ccc2nc([C@H]3C[C@H](O)[C@@H](CO)O3)[nH]c2c1,·,·,·,·,–,–
O=C1OC2(c3ccccc31)c1cc(I)c(O)c(I)c1Oc1c2cc(I)c(O)c1I,·,45.7,–,·,·,·
